These results are taken from ChEMBL document CHEMBL3085714 (J Med Chem, 2013).

For data set [1], the species on record is Mus musculus. The experiment in a line: Metabolic stability in C57BL/6 mouse assessed as M-734 metabolite level in blood after 72 hrs by LC-MS/MS analysis. Type of data set: ADME, organism-based.
The species named for data set [2] is Mus musculus. Kind of data set: Metabolic stability in C57BL/6 mouse assessed as M-605 metabolite level in blood after 72 hrs by LC-MS/MS analysis. Type of data set: ADME, organism-based.
Data set [3] deals with Mus musculus. Kind of data set: Terminal elimination rate in C57BL/6 mouse at 10 mg/kg, po. Type of data set: ADME, organism-based. On the set-up: dose 10 mg/kg, route oral. As to conditions: in vivo.
In data set [4] the test system is Mus musculus. The experiment in a line: Half life in C57BL/6 mouse at 10 mg/kg, po. On the set-up: dose 10 mg/kg, route oral. As to conditions: in vivo. Format: ADME, organism-based. Put shortly:
(§1)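 Male Black 6 C57 mice were dosed orally at 10 mg/kg. Plasma was sampled for up to 72 h postdose. Parent drug was quantified by LC-MS/MS after derivatization with 4-pyridinylboronic acid (70 °C, 40 min). Parameters came from noncompartmental analysis of mean plasma concentration–time profiles.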

A short description of data set [5]: AUC (0 to t) in C57BL/6 mouse at 10 mg/kg, po. Format: ADME, organism-based. On the set-up: dose 10 mg/kg, route oral. The note with it: plasma. The essentials:
as §1

A short description of data set [6]: Cmax in C57BL/6 mouse at 10 mg/kg, po. Format: ADME, organism-based. On the set-up: dose 10 mg/kg, route oral. As to conditions: in vivo. The essentials: as §1
The species named for data set [7] is Mus musculus. Kind of data set: Metabolic stability in C57BL/6 mouse assessed as M-603 metabolite level in blood after 72 hrs by LC-MS/MS analysis. Type of data set: ADME, organism-based.
Data set [8] has as its target T1, Mitogen-activated protein kinase 14 (Homo sapiens, UniProt Q16539). Kind of data set: Competitive inhibition of p38alpha MAP kinase (unknown origin) in presence of 100 uM ATP.
The species named for data set [9] is Mus musculus. Kind of data set: Metabolic stability in C57BL/6 mouse assessed as M-732 metabolite level in blood after 72 hrs by LC-MS/MS analysis. Format: ADME, organism-based.
Data set [10] in a line: Tmax in C57BL/6 mouse at 10 mg/kg, po. As to conditions: in vivo. On the set-up: dose 10 mg/kg, route oral. Type of data set: ADME, organism-based.
A short description of data set [11]: AUC (0 to infinity) in C57BL/6 mouse at 10 mg/kg, po. On the set-up: time infinity, dose 10 mg/kg, route oral. Format: ADME, organism-based. The note with it: plasma. Put shortly:
as §1

The target of data set [12] is T1, Mitogen-activated protein kinase 14. The experiment in a line: Inhibition of p38alpha MAP kinase in human whole blood assessed as inhibition of LPS-induced TNFalpha release by ELISA. On the technique in general: An ELISA detects its analyte on a solid surface through an enzyme-linked reagent.
Data set [13] can be described thus: Metabolic stability in human/rat liver microsomes at 1 mg/ml after 180 mins by LC/MS analysis. Format: ADME, Microsome. As to conditions: read-out: Stability. Put shortly: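 Rat and human liver microsomes were incubated with microsomal protein standardized to 1 mg/mL. Aliquots were withdrawn immediately after reaction start and at 10, 20, 40, 60, 120 and 180 min, then analysed by LC-MS.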
Background: Liver microsomes are vesicles of endoplasmic reticulum, rich in cytochrome P450 enzymes.

Data set [14] deals with Liver microsome. Kind of data set: Metabolic stability in male rat liver microsomes. Type of data set: ADME. Put shortly: (§2)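 Pooled liver microsomes, male and female, from rat and human were incubated separately. Time–concentration profiles of metabolite formation were followed by LC-MS. Incubations were run in triplicate and reported as mean ± SEM.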
Data set [15] has as its system Liver microsome. The experiment in a line: Metabolic stability in male human liver microsomes. Type of data set: ADME. The essentials:
as §2

Data set [16] has as its system Liver microsome. Kind of data set: Metabolic stability in female human liver microsomes. Type of data set: ADME. The essentials: as §2
Data set [17] relates to Liver microsome. Kind of data set: Metabolic stability in female rat liver microsomes. Format: ADME. Put shortly:
as §2

T1 sequence (Q16539 whole entry): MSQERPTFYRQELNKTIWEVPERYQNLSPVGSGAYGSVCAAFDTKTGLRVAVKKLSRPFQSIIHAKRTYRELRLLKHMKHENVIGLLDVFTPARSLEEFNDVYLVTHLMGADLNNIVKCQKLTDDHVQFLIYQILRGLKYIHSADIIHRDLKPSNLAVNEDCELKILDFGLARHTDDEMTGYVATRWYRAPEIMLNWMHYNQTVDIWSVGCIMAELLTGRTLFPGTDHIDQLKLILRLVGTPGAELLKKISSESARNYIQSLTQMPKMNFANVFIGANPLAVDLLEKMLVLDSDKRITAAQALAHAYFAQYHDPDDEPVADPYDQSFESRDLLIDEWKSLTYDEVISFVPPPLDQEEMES

`O=C1c2cc(OC[C@H](O)CO)ccc2COc2cc(Nc3ccc(F)cc3F)ccc21`: the Stability result in the data set filed under Mus musculus [1], in the data set filed under Mus musculus [2], in the data set listed under Mus musculus [7] and in the data set listed under Mus musculus [9] was “Unstable” throughout. Further, the Kel with Mus musculus [3] came out at 0.0243 h⁻¹. Further, in the data set on Mus musculus [4], the t1/2 came out at 3.95 h. The compound also displayed an AUC(0-t) in [5] of 6590 ng·h/mL. Moreover, the Cmax in [6] was found to be 627 ng/mL. The results for the IC50 in [8] and in [12] were 14 nM and 233 nM, respectively. For the same compound, the Tmax in [10] turned out to be 1 h. In data set [11], the AUC(0-inf) was determined as 6990 ng·h/mL.
As to `O=C1c2ccccc2CCc2cc(Nc3ccc(F)cc3F)ccc21`, the remaining at 3 h in data set [13] stood at 43%. In addition, the Stability entry with Liver microsome [14], in the data set with Liver microsome [15], with Liver microsome [16] and in the data set with Liver microsome [17] was “Unstable” throughout. Moreover, the figures for the IC50 in [8] and in [12] were 95 nM and 1910 nM, respectively.

Usually AUC(0-t) stands for exposure summed from dosing to a finite time, without extrapolation to infinity. Lower therefore signals low exposure. In general, Cmax refers to the maximum level reached in the sampled fluid or tissue. What is called IC50 is the concentration at which inhibition is half-maximal. Usually Tmax stands for the time from dosing to the highest level. Usually AUC(0-inf) stands for the area under the concentration-time curve extrapolated to infinity. Lower therefore signals less exposure.
